Consider 13 molecules from ChEMBL document CHEMBL3797182, “In vitro evaluation of imidazo[4,5-c]quinolin-2-ones as gametocytocidal antimalarial agents” (Bioorg Med Chem Lett, 2016).

Molecules are shown by their SMILES. A value given as a limit tells only on which side of the number the result lay.

Assay [1] relates to Plasmodium falciparum. Nature of the assay: Antimalarial activity against chloroquine-sensitive asexual blood stage of Plasmodium falciparum 3D7 infected in RBC after 72 hrs by SYBR Green assay. It counts as functional, organism-based. The conditions noted are these: 3D7, 72 h. Put shortly: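 Asexual blood-stage P. falciparum 3D7 (chloroquine-sensitive) parasites. 1536-well format, 11-point dose-response, duplicate tests. Torin 2 served as positive control and DMSO as negative control.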

Assay [2] relates to Plasmodium falciparum. Briefly: Gametocytocidal activity against chloroquine-sensitive late gametocytic stage (III to V) of Plasmodium falciparum 3D7 after 72 hrs by Alamar Blue assay. The conditions noted are these: 3D7, 72 h. It counts as functional, organism-based. Put shortly:
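Late-stage (III–V) P. falciparum 3D7 gametocytes. AlamarBlue redox indicator reads cytosolic metabolic activity as a measure of gametocyte viability. 1536-well format, 11-point dose-response, duplicates. Torin 2 positive control, DMSO negative control.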
On the technique in general: Alamar Blue is a resazurin reagent that responds to reducing activity.

The next assay deals with HepG2. Briefly: Cytotoxicity against human HepG2 cells assessed as cell viability after 24 hrs. It counts as cell-based. As to conditions: HepG2, 24 h. Put shortly:
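HepG2 cell viability as general cytotoxicity. 1536-well, 11-point dose-response in duplicate, top concentration 46 μM. Torin 2 positive control, DMSO negative control.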

The subject of assay [3] is Plasmodium falciparum. Briefly: Selectivity ratio of IC50 for chloroquine-sensitive late gametocytic stage (III to V) of Plasmodium falciparum 3D7 to IC50 for chloroquine-sensitive asexual blood stage of Plasmodium falciparum 3D7. It counts as functional.
For assay [4], the system named is Plasmodium falciparum. Nature of the assay: Gametocytocidal activity against Plasmodium falciparum after 72 hrs by Alamar Blue assay. It counts as functional, organism-based.

As for `Cn1c(=O)n(-c2cccc(C(F)(F)F)c2)c2c3cc(-c4ccc(S(C)(=O)=O)cc4)ccc3ncc21`, the IC50 with Plasmodium falciparum [1] was 578 nM; with Plasmodium falciparum [2] it was 855 nM; in the assay on HepG2, over 45000 nM. The “Ratio IC50” value with Plasmodium falciparum [3] was determined as 1.

In the assay on Plasmodium falciparum [4], `Nc1ccc(-c2ccc3ncc4ccc(=O)n(-c5cccc(C(F)(F)F)c5)c4c3c2)cn1` showed an IC50 of 8 nM.

For `N#Cc1ccc(-c2ccc3ncc4[nH]c(=O)n(-c5cccc(C(F)(F)F)c5)c4c3c2)cc1`, the IC50 in the assay on Plasmodium falciparum [1] is 2580 nM; in the assay on Plasmodium falciparum [2], 6330 nM; in the assay on HepG2 it was over 45000 nM. Moreover, in the assay with Plasmodium falciparum [3], the “Ratio IC50” value came out at 1.

Take `Cn1c(=O)n(-c2cccc(C(F)(F)F)c2)c2c3cc(-c4ccc(F)cc4)ccc3ncc21`: the IC50 in the assay on Plasmodium falciparum [1] is 3180 nM; with Plasmodium falciparum [2] it was 5590 nM; with HepG2, over 45000 nM. Further, the “Ratio IC50” value in the assay on Plasmodium falciparum [3] is recorded as 1.

In the case of `Cc1ccc(-c2ccc3ncc4c(c3c2)n(-c2cccc(C(F)(F)F)c2)c(=O)n4C)cc1`, the figures for the IC50 in the assay with Plasmodium falciparum [1], with Plasmodium falciparum [2] and with HepG2 were 733 nM, 524 nM and over 45000 nM, respectively. The “Ratio IC50” value with Plasmodium falciparum [3] is 1.

Turning to `Cn1c(=O)n(-c2cccc(C(F)(F)F)c2)c2c3cc(-c4ccc(C(N)=O)cc4)ccc3ncc21`, the IC50 in the assay with Plasmodium falciparum [1] amounted to 38 nM; with Plasmodium falciparum [2], 497 nM; in the assay on HepG2, 4690 nM. For the same molecule, the “Ratio IC50” value with Plasmodium falciparum [3] is 10.

For the molecule `Cn1c(=O)n(-c2cccc(C(F)(F)F)c2)c2c3cc(-c4cccc(C#N)c4)ccc3ncc21`, the IC50 in the assay with Plasmodium falciparum [1] is 184 nM; in the assay with Plasmodium falciparum [2], 2160 nM; in the assay with HepG2, over 45000 nM. The Ratio IC50 in the assay on Plasmodium falciparum [3] came to 11.7.

`Cn1c(=O)n(-c2cccc(C(F)(F)F)c2)c2c3cc(-c4ccccc4)ccc3ncc21`: the 50% inhibitory concentration (IC50) is 442 nM in the assay with Plasmodium falciparum [1], 4710 nM in the assay on Plasmodium falciparum [2] and over 45000 nM with HepG2. For the same molecule, the Ratio IC50 with Plasmodium falciparum [3] came out at 10.7.

For `NC(=O)c1ccc(-c2ccc3ncc4[nH]c(=O)n(-c5cccc(C(F)(F)F)c5)c4c3c2)cc1`, the IC50 in the assay on Plasmodium falciparum [1] was 109 nM; with Plasmodium falciparum [2], 294 nM; with HepG2, over 45000 nM. Moreover, in the assay with Plasmodium falciparum [3], the “Ratio IC50” value stood at 1.

With `O=c1[nH]c2cnc3ccc(-c4ccc(F)cc4)cc3c2n1-c1cccc(C(F)(F)F)c1`, the IC50 is 1570 nM in the assay with Plasmodium falciparum [1], 1830 nM in the assay with Plasmodium falciparum [2] and over 45000 nM in the assay on HepG2. Moreover, in the assay on Plasmodium falciparum [3], the “Ratio IC50” value is listed as 1.

Consider `Cn1c(=O)n(-c2cccc(C(F)(F)F)c2)c2c3cc(-c4ccc(C#N)cc4)ccc3ncc21`, for which the IC50 was 7330 nM with Plasmodium falciparum [1], 11000 nM in the assay with Plasmodium falciparum [2] and over 45000 nM in the assay with HepG2. The “Ratio IC50” value in the assay on Plasmodium falciparum [3] was 1.

In the case of `CCn1c(=O)n(-c2cccc(C(F)(F)F)c2)c2c3cc(-c4ccc(Cl)cc4)ccc3ncc21`, the IC50 was 3930 nM with Plasmodium falciparum [1], 10400 nM in the assay on Plasmodium falciparum [2] and over 45000 nM in the assay on HepG2. For the same molecule, the “Ratio IC50” value with Plasmodium falciparum [3] is given as 1.

Turning to `Cn1c(=O)n(-c2cccc(C(F)(F)F)c2)c2c3cc(-c4ccc(Cl)cc4)ccc3ncc21`, the IC50 is 1750 nM with Plasmodium falciparum [1], 1860 nM in the assay with Plasmodium falciparum [2] and over 45000 nM with HepG2. Further, the “Ratio IC50” value in the assay on Plasmodium falciparum [3] amounted to 1.

One may read the IC50 as the concentration needed to halve the response being measured.
